How the values were obtained:
Leishmania major = assay: ST_JUDE: Cytotoxicity using Alamar Blue to measure viability of Leishmania major; format: functional, organism-based
In short: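 L. major promastigotes; drug susceptibility read with Alamar Blue.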

[1] = ST_JUDE: Cytotoxicity using luciferase to measure ATP as an indicator of the viability of human epithelial embryonic kidney cells (HEK293); format: toxicity, cell-based
Plasmodium falciparum [2] = assay: ST_JUDE: Cytotoxicity against Plasmodium falciparum W2; format: functional, organism-based
Plasmodium falciparum [3] = assay: ST_JUDE: Plasmodium falciparum K1 EC50 (uM) as measured by SYBR green dye; format: functional, organism-based
Trypanosoma brucei = assay: ST_JUDE: Cytotoxicity using luciferase to measure ATP as an indicator of the viability of Trypanosoma brucei; format: functional, organism-based
Plasmodium falciparum [4] = assay: ST_JUDE: Cytotoxicity against Plasmodium falciparum Dd2; format: functional, organism-based
[5] = ST_JUDE: Cytotoxicity using luciferase to measure ATP as an indicator of the viability of human foreskin fibroblast cells (BJ); format: toxicity, cell-based
Toxoplasma gondii = assay: ST_JUDE: Growth inhibition of to Toxoplasma gondii, in human U-2OS cells, as measured by luciferase.; format: functional, organism-based; conditions: RH, U2OS
In short: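 T. gondii parasites engineered to express luciferase; drug sensitivity read by luminescence.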

[6] = ST_JUDE: Cytotoxicity using luciferase to measure ATP as an indicator of the viability of human Burkitt''s lymphoma lymphoblast cells (Raji); format: toxicity, cell-based
[7] = ST_JUDE: Cytotoxicity using luciferase to measure ATP as an indicator of the viability of human epithelial hepatocellular carcinoma cells (HepG2); format: toxicity, cell-based
Plasmodium falciparum [8] = assay: ST_JUDE: Cytotoxicity against Plasmodium falciparum V1/S; format: functional, organism-based
Plasmodium falciparum [9] = assay: ST_JUDE: Cytotoxicity against Plasmodium falciparum D10 transfected with yeast DHOD; format: functional, organism-based
Plasmodium falciparum [10] = assay: ST_JUDE: Cytotoxicity against Plasmodium falciparum K1; format: functional, organism-based
In short: (§1)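 Asexual P. falciparum grown in human erythrocytes, exposed to compounds for 72 h, and growth read as the DNA quantity in treated versus control cultures. Dose-response run at 12 concentrations from 10 μM to 5 nM.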

Plasmodium falciparum [11] = assay: ST_JUDE: Cytotoxicity against Plasmodium falciparum SB-A6; format: functional, organism-based
Plasmodium falciparum [12] = assay: ST_JUDE: Cytotoxicity against Plasmodium falciparum 3D7; format: functional, organism-based; in short: as §1
Plasmodium falciparum [13] = assay: ST_JUDE: Plasmodium falciparum 3D7 EC50 (uM) as measured by SYBR green dye; format: functional, organism-based

Structure (SMILES) | EC50 (Leishmania major) | EC50 [1] | EC50 (Plasmodium falciparum [2]) | EC50 (Plasmodium falciparum [3]) | EC50 (Trypanosoma brucei) | EC50 (Plasmodium falciparum [4]) | EC50 [5] | EC50 (Toxoplasma gondii) | EC50 [6] | EC50 [7] | EC50 (Plasmodium falciparum [8]) | EC50 (Plasmodium falciparum [9]) | EC50 (Plasmodium falciparum [10]) | EC50 (Plasmodium falciparum [11]) | EC50 (Plasmodium falciparum [12]) | EC50 (Plasmodium falciparum [13])
CCN1CCN(Cc2c(O)ccc3c(=O)c(Oc4ccccc4C(C)C)c(C(F)(F)F)oc23)CC1 | > 9.98 µM | > 23.3 µM | 0.0418 µM | 0.0592 µM | > 22.4 µM | 0.523 µM | > 23.3 µM | > 12.8 µM | > 23.3 µM | > 23.3 µM | 0.102 µM | 0.247 µM | 0.0696 µM | 0.335 µM | 0.223 µM | 0.226 µM
COc1ccc(Nc2cc(C)c3ccc(O)cc3n2)cc1 | > 20.3 µM | > 47.4 µM | 0.284 µM | 0.216 µM | > 45.4 µM | 0.709 µM | > 47.4 µM | 25.4 µM | > 47.4 µM | 43 µM | 0.307 µM | 1.07 µM | 0.241 µM | 1.23 µM | 0.688 µM | 0.545 µM
COc1ccc2c(c1)N(C)/C(=C/c1cccc[n+]1C)S2 | 0.0088 µM | > 15.7 µM | > 4.04 µM | 0.152 µM | 0.643 µM | 0.472 µM | > 15.7 µM | > 8.63 µM | 6.52 µM | > 15.7 µM | 1.5 µM | 2.46 µM | 0.386 µM | 1.26 µM | 0.441 µM | 0.186 µM
CC(C)c1ccc(CNCC(O)c2ccccc2)cc1 (centres undefined) | > 22.6 µM | 34.5 µM | 1.68 µM | 0.439 µM | 14.4 µM | 2.25 µM | > 52.9 µM | > 29 µM | 23.2 µM | > 52.9 µM | 1.15 µM | 4.1 µM | 0.992 µM | 4.3 µM | 2.4 µM | 1.35 µM
CCCCn1c(=N)n(CC(O)c2ccc(Br)cc2)c2ccccc21 (centres undefined) | > 18.6 µM | > 43.4 µM | 0.638 µM | 0.39 µM | 6.22 µM | 0.869 µM | > 43.4 µM | > 23.8 µM | 32.9 µM | 18.9 µM | 1.11 µM | 5.62 µM | 1.36 µM | 2.62 µM | 2 µM | 1.04 µM
CCOc1cc2c(cc1OCC)C(c1cc(C)c(O)c(C)c1)NCC2 (centres undefined) | > 22.2 µM | > 52 µM | 0.451 µM | 0.587 µM | 14.8 µM | 0.42 µM | > 52 µM | > 28.5 µM | > 52 µM | > 52 µM | 0.868 µM | 2.77 µM | 0.439 µM | 3 µM | 1.3 µM | 1.83 µM
CCCCCCCn1ccc(=N)cc1 | > 22 µM | > 51.4 µM | > 13.2 µM | 2.52 µM | > 49.3 µM | 2.73 µM | > 51.4 µM | > 28.2 µM | 10.8 µM | > 51.4 µM | 10.3 µM | 3.84 µM | 2.31 µM | 4.17 µM | 2.19 µM | 3.1 µM
COCCO/C(O)=C1\C(C)=NC2=C(C(=O)CC(c3ccc(OC)c(OC)c3)C2)C1c1ccccc1F (centres undefined) | > 17.1 µM | > 39.9 µM | 1.35 µM | 0.551 µM | > 38.3 µM | 0.97 µM | > 39.9 µM | > 21.9 µM | > 39.9 µM | > 39.9 µM | 0.406 µM | 0.553 µM | 0.314 µM | 0.313 µM | 0.498 µM | 0.717 µM
OC(CNC1CCCCC1)Cn1c2ccc(Cl)cc2c2cc(Cl)ccc21 (centres undefined) | > 16.6 µM | > 38.8 µM | 0.177 µM | 0.172 µM | 1.97 µM | 0.132 µM | > 38.8 µM | > 21.3 µM | > 38.8 µM | 17.2 µM | 0.975 µM | 0.916 µM | 0.348 µM | 1.05 µM | 1.39 µM | 0.388 µM
CC[n+]1ccccc1C=Cc1ccc(N(C)C)cc1 | > 19.4 µM | > 45.3 µM | > 11.6 µM | 0.704 µM | 14.3 µM | 1.82 µM | > 45.3 µM | > 24.8 µM | 3.86 µM | > 45.3 µM | 1.98 µM | 1.47 µM | 1.14 µM | 1.92 µM | 1.08 µM | > 15 µM
CC(C)CN1C(=O)c2ccccc2C(C(=O)Nc2ccc(F)cc2F)C1c1cccs1 (centres undefined) | > 18.5 µM | > 43.3 µM | 0.738 µM | 0.399 µM | 8.86 µM | 0.808 µM | > 43.3 µM | > 23.7 µM | > 43.3 µM | > 43.3 µM | 0.942 µM | 0.687 µM | > 11.1 µM | 0.97 µM | 0.647 µM | 0.326 µM
Cc1ccc(C2CC(C(F)(F)F)n3nc(C(=O)N4CCN(C(c5ccccc5)c5ccccc5)CC4)cc3N2)cc1 (centres undefined) | > 18.3 µM | > 42.7 µM | > 11 µM | 10.4 µM | 5.41 µM | 1.37 µM | > 42.7 µM | > 23.4 µM | > 42.7 µM | > 42.7 µM | > 11 µM | > 11 µM | > 11 µM | 0.448 µM | 1.12 µM | 0.668 µM
Cc1ccc(C)c(N2CCN(Cc3cc(Cl)ccc3O)CC2)c1 | > 15.4 µM | > 35.9 µM | 1.01 µM | 0.261 µM | > 34.4 µM | 0.323 µM | > 35.9 µM | > 19.7 µM | > 35.9 µM | > 35.9 µM | 0.328 µM | 0.549 µM | 0.195 µM | 0.535 µM | 0.496 µM | 0.725 µM
OC(CNC1CCCC1)Cn1c2ccccc2c2ccccc21 (centres undefined) | > 17.4 µM | 31.5 µM | 0.879 µM | 0.163 µM | 3.41 µM | 0.889 µM | 20.3 µM | > 22.2 µM | > 40.6 µM | 14.8 µM | 0.813 µM | 2.69 µM | 0.62 µM | 3.17 µM | 1.69 µM | 1.08 µM
COC(=O)C1=CNC=C(C(=O)OC)C1c1ccc(Cl)c(Cl)c1 | > 19.6 µM | > 45.8 µM | 0.9 µM | 1.67 µM | 17.1 µM | 0.78 µM | > 45.8 µM | > 25.1 µM | > 45.8 µM | > 45.8 µM | 1.78 µM | > 11.8 µM | 1.36 µM | > 11.8 µM | 0.772 µM | 0.843 µM
O=C(Nc1cccc(Cl)c1N1CCOCC1)C(Cl)(Cl)Cl | > 12.9 µM | > 30.2 µM | > 7.76 µM | 2.98 µM | > 29 µM | 2.47 µM | > 30.2 µM | > 16.6 µM | > 30.2 µM | > 30.2 µM | 1.08 µM | 3.38 µM | 1.4 µM | 2.79 µM | 1.54 µM | 8.6 µM
CCCO/C(O)=C1\C(C)=NC2=C(C(=O)CC(c3ccc(OC)cc3)C2)C1c1ccccc1Cl (centres undefined) | > 17.9 µM | > 41.9 µM | 0.0889 µM | 0.466 µM | 5.09 µM | 0.301 µM | > 41.9 µM | > 22.9 µM | > 41.9 µM | > 41.9 µM | 0.173 µM | 0.188 µM | 0.16 µM | 0.167 µM | 0.373 µM | 0.713 µM
Fc1ccc(Nc2nc(NCc3ccco3)c3ccccc3n2)cc1 | 0.0029 µM | 20 µM | 0.354 µM | > 15 µM | 12.2 µM | 0.489 µM | 20.1 µM | 13.6 µM | 14.9 µM | 8.25 µM | 1.91 µM | 1.2 µM | 1.12 µM | 0.357 µM | 0.581 µM | 0.673 µM
CCc1nc2nc(C)cc(Nc3ccc(I)cc3)n2n1 | > 16.9 µM | > 39.5 µM | 0.595 µM | 0.367 µM | > 37.8 µM | 0.456 µM | > 39.5 µM | > 21.6 µM | > 39.5 µM | > 39.5 µM | 1.16 µM | > 10.1 µM | 0.641 µM | > 10.1 µM | 0.347 µM | 0.285 µM
